Measured values collected from several papers.
Protocols differ between the studies behind these lines.
Read-out: enzyme activity
Mode: inhibitor
CDK2 with cyclin A: Cyclin-dependent kinase 2, with cyclin A (CDK2, Homo sapiens, UniProt P24941)
CDK2 with cyclin E: Cyclin-dependent kinase 2, with cyclin E (CDK2, Homo sapiens, UniProt P24941)

O=C(Nc1cnn(-c2csc(C(=O)NC3COC3)c2)c1)Nc1ccccc1Cl  remaining activity (Cyclin-dependent kinase 2, with cyclin O (CDK2, Homo sapiens, UniProt P24941); 5 µM): 93.2%
CC(C)(C)c1nc(-c2cccc(NS(=O)(=O)c3c(F)cccc3F)c2F)c(-c2ccnc(N)n2)s1  remaining activity (Cyclin-dependent kinase 2, with cyclin A2 (CDK2, Homo sapiens, UniProt P24941); radiometric; 1 µM): 72%
COc1cc(Cl)c(C(=O)N[C@@H](CN[C@H]2CC[C@@H](N)CC2)Cc2ccc(C#N)cc2)cc1-c1ccc(CN[C@H](C)c2ccc(C)cc2)o1  remaining activity (CDK2 with cyclin A; 1 µM): 96%
Cc1ccc(Nc2nccc(N(C)c3ccc4c(C)n(C)nc4c3)n2)cc1S(N)(=O)=O  remaining activity (CDK2 with cyclin E; 0.5 µM): 96.4%
Cc1sc(C(=O)NC2COC2)cc1-n1cc(NC(=O)Nc2c(F)cccc2Cl)cn1  remaining activity (CDK2 with cyclin A; 10 µM): 98.3%
Cn1c(=O)n(-c2ccc(C(C)(C)C#N)cc2)c2c3cc(-c4cnc5ccccc5c4)ccc3ncc21  remaining activity (CDK2 with cyclin A; 10 µM): 74%
CC(C)(O)[C@H]1CC[C@H](Nc2ccc3ncc(-c4cccc(C(F)(F)F)c4)n3n2)CC1  remaining activity (CDK2 with cyclin E; 1 µM): 91.1%
COc1cc(Nc2cnc(C#N)c(O[C@H](C)CN(C)C)n2)ncc1-c1cnn(C)c1  remaining activity (CDK2 with cyclin A; radiometric; 10 µM): 91%
CC(C)(C)c1nc2c(s1)c1nc(N)ncc1c1ccc(NS(=O)(=O)c3c(F)cccc3F)c(F)c12  remaining activity (Cyclin-dependent kinase 2, with cyclin E1 (CDK2, Homo sapiens, UniProt P24941); radiometric; 1 µM): 93%
Cc1ccc(C(=O)Nc2ccc(CN3CCN(C)CC3)c(C(F)(F)F)c2)cc1C#Cc1cnc2cccnn12  remaining activity (Cyclin-dependent kinase 2 (CDK2, Homo sapiens, UniProt P24941); 23.5 nM): 96%
Nc1nc(NC2CCCCC2)sc1C(=O)c1ccccc1  remaining activity (CDK2 with cyclin A; 10 µM): 5%
O=C(Nc1cnn(-c2csc(C(=O)NC3COC3)c2)c1)Nc1c(F)cccc1Cl  remaining activity (Cyclin-dependent kinase 2, with cyclin A1 (CDK2, Homo sapiens, UniProt P24941); 5 µM): 94.2%
Cc1cnc(NC2CCOCC2)nc1-n1cnc(C(=O)NC(CN)c2cc(F)cc(Cl)c2)c1 (stereo not shown)  remaining activity (CDK2 with cyclin E; radiometric; 1 µM): 3%
